Data reported in ChEMBL document CHEMBL1949521, “Discovery of CC-930, an orally active anti-fibrotic JNK inhibitor” (Bioorg Med Chem Lett, 2012).
≈ marks a conversion by molar mass, not a printed value. One block for each compound: values may come before it. Calls of active or inactive are those of the source. The rule behind the calls is not given here.

Assays:
[1] = Lipophilicity, log D of the compound; format: physicochemical; conditions: octanol/water
Salmonella typhimurium = assay: Mutagenic activity in Salmonella Typhimurium by Ames test; format: toxicity, organism-based; conditions: salmonella enterica subsp. enterica serovar typhimurium
[2] = Tmax in rat at 10 mg/kg, po; format: ADME, organism-based; set-up: dose 10 mg/kg, route oral; conditions: in vivo
Outline: (§1)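 Oral dose of 10 mg/kg given as a suspension in aqueous 0.5% CMC/0.25% Tween 80. Plasma AUC, Cmax and Tmax were taken from the oral arm. Bioavailability was derived against the intravenous arm in the same species.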

[3] = molecular target: Mitogen-activated protein kinase 14 (Homo sapiens, UniProt Q16539); assay: Inhibition of p38alpha using myelin basic protein as substrate preincubated for 15 mins prior ATP addition measured after 60 mins by scintillation counting
[4] = Mean residence time in rat at 2 mg/kg, iv; format: ADME, organism-based; set-up: dose 2 mg/kg, route intravenous; conditions: in vivo
Outline: (§2)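 Rats dosed intravenously at 2 mg/kg in a solution of 5% DMA and 30% PEG 400.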

Rattus norvegicus [5] = assay: Toxicity in rat assessed as histological changes at 90 mg/kg, po qd for 4 days; format: organism-based; set-up: dose 90 mg/kg, route oral; conditions: in vivo, 96 h
Outline: (§3)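 Male rats dosed once daily for 4 days by oral gavage with suspensions in aqueous CMC at 30, 90 and 300 mg/kg. Adverse observations were recorded and histology examined.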

Rattus norvegicus [6] = assay: Antiinflammatory activity in CD rat assessed as inhibition of LPS-stimulated TNFalpha production at 10 mg/kg, po administered 1 hr prior LPS challenge measured after 90 mins by ELISA; format: functional
Outline: (§4)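 Acute PK-PD model in rats: compound given by oral gavage at 10 or 30 mg/kg, then lipopolysaccharide injected, and plasma TNF-alpha release measured.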

[7] = Oral bioavailability in cynomolgus monkey at 10 mg/kg; format: ADME, organism-based, Macaca fascicularis; conditions: in vivo; outline: as §1
[8] = Volume of distribution at steady state in cynomolgus monkey at 1 mg/kg, iv; format: ADME, organism-based, Macaca fascicularis; set-up: dose 1 mg/kg, route intravenous; conditions: in vivo, read-out: Vdss
Outline: (§5)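 Intravenous dose of 1 mg/kg given to monkeys in a solution of 5% DMA and 95% isotonic citrate buffer (50 mM, pH 5.0).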

[9] = Tmax in cynomolgus monkey at 10 mg/kg, po; format: ADME, organism-based, Macaca fascicularis; set-up: dose 10 mg/kg, route oral; conditions: in vivo; outline: as §1
[10] = Solubility in simulated intestinal fluid; format: physicochemical
[11] = Volume of distribution at steady state in rat at 2 mg/kg, iv; format: ADME, organism-based; set-up: dose 2 mg/kg, route intravenous; conditions: in vivo, read-out: Vdss; outline: as §2
[12] = Cmax in dog at 10 mg/kg, po; format: ADME, organism-based, Canis lupus familiaris; set-up: dose 10 mg/kg, route oral; conditions: in vivo; outline: as §1
[13] = Oral bioavailability in rat; format: ADME, organism-based; conditions: in vivo
Canis familiaris [14] = assay: (§6) AUC in dog at 10 mg/kg, po; format: ADME, organism-based, Canis lupus familiaris, Plasma; set-up: dose 10 mg/kg, route oral; conditions: in vivo; outline: as §1
[15] = AUC in rat at 2 mg/kg, iv; format: ADME, organism-based; set-up: dose 2 mg/kg, route intravenous; conditions: plasma; outline: as §2
[16] = Dissociation constant, pKa of the compound; format: physicochemical
Canis familiaris [17] = assay: (§7) Oral bioavailability in dog at 10 mg/kg; format: ADME, organism-based, Canis lupus familiaris; conditions: in vivo; outline: as §1
[18] = AUC in cynomolgus monkey at 10 mg/kg, po; format: ADME, organism-based, Macaca fascicularis; set-up: dose 10 mg/kg, route oral; conditions: plasma; outline: as §1
[19] = Clearance in dog at 1 mg/kg, iv; format: ADME, organism-based, Canis lupus familiaris; set-up: dose 1 mg/kg, route intravenous; conditions: in vivo
Mus musculus [20] = assay: Antifibrotic activity in bleomycin-induced C57B1/6 mouse model assessed as reduction in lung fibrosis score at 25 to 150 mg/kg, po bid administered 2 hrs prior bleomycin induction for 13 days; format: functional; set-up: scale not given: the % may be the effect or the level left; conditions: dose mg/kg 25-150
Outline: (§8)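 Mice received oral doses prophylactically at 25, 50, 100 and 150 mg/kg before bleomycin instillation, then twice daily for 13 days. White blood cells, monocytes and lymphocytes were counted in bronchoalveolar lavage, and lung fibrosis was scored, each against a vehicle control.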

[21] = AUC in cynomolgus monkey at 1 mg/kg, iv; format: ADME, organism-based, Macaca fascicularis; set-up: dose 1 mg/kg, route intravenous; conditions: plasma; outline: as §5
Cytochrome P450 3A4 = Cytochrome P450 3A4 (Homo sapiens, UniProt P08684); assay: Inhibition of CYP3A4; format: ADME
[22] = Volume of distribution at steady state in dog at 1 mg/kg, iv; format: ADME, organism-based, Canis lupus familiaris; set-up: dose 1 mg/kg, route intravenous; conditions: in vivo, read-out: Vdss
Mus musculus [23] = assay: Antifibrotic activity in bleomycin-induced C57B1/6 mouse model assessed as inhibition of monocytes in bronchoalveolar lavage at 25 to 150 mg/kg, po bid administered 2 hrs prior bleomycin induction for 13 days; format: functional, organism-based; conditions: Lung; outline: as §8
Rattus norvegicus [24] = assay: Toxicity in rat assessed as adverse effects at 90 mg/kg, po qd for 4 days; format: organism-based; set-up: dose 90 mg/kg, route oral; conditions: in vivo, 96 h; outline: as §3
[25] = Oral bioavailability in rat at 10 mg/kg; format: ADME, organism-based; conditions: in vivo; outline: as §1
Rattus norvegicus [26] = assay: Antiinflammatory activity in CD rat assessed as inhibition of LPS-stimulated TNFalpha production at 30 mg/kg, po administered 1 hr prior LPS challenge measured after 90 mins by ELISA; format: functional; outline: as §4
Mus musculus [27] = assay: Antifibrotic activity in bleomycin-induced C57B1/6 mouse model assessed as inhibition of white blood cells in bronchoalveolar lavage at 25 to 150 mg/kg, po bid administered 2 hrs prior bleomycin induction for 13 days; format: functional, organism-based; conditions: Lung; outline: as §8
Mus musculus [28] = assay: Antifibrotic activity in bleomycin-induced C57B1/6 mouse model assessed as inhibition of lymphocytes in bronchoalveolar lavage at 25 to 150 mg/kg, po bid administered 2 hrs prior bleomycin induction for 13 days; format: functional, organism-based; conditions: Lung; outline: as §8
[29] = molecular target: Mitogen-activated protein kinase 3 (Homo sapiens, UniProt P27361); assay: Inhibition of ERK1
[30] = Clearance in cynomolgus monkey at 1 mg/kg, iv; format: ADME, organism-based, Macaca fascicularis; set-up: dose 1 mg/kg, route intravenous; conditions: in vivo; outline: as §5
[31] = Tmax in dog at 10 mg/kg, po; format: ADME, organism-based, Canis lupus familiaris; set-up: dose 10 mg/kg, route oral; conditions: in vivo; outline: as §1
[32] = Mean residence time in cynomolgus monkey at 1 mg/kg, iv; format: ADME, organism-based, Macaca fascicularis; set-up: dose 1 mg/kg, route intravenous; conditions: in vivo; outline: as §5
Mus musculus [33] = assay: Antifibrotic activity in bleomycin-induced C57B1/6 mouse model assessed as reduction in lung fibrosis score compound po bid administered 2 hrs prior bleomycin induction for 13 days; format: functional, organism-based; outline: as §8
[34] = Cmax in cynomolgus monkey at 10 mg/kg, po; format: ADME, organism-based, Macaca fascicularis; set-up: dose 10 mg/kg, route oral; conditions: in vivo; outline: as §1
[35] = Clearance in rat at 2 mg/kg, iv; format: ADME, organism-based; set-up: dose 2 mg/kg, route intravenous; conditions: in vivo; outline: as §2
[36] = AUC in rat at 10 mg/kg, po; format: ADME, organism-based; set-up: dose 10 mg/kg, route oral; conditions: plasma; outline: as §1
Cytochrome P450 2D6 = Cytochrome P450 2D6 (Homo sapiens, UniProt P10635); assay: Inhibition of CYP2D6; format: ADME
Canis familiaris [37] = assay: (§9) AUC in dog at 1 mg/kg, iv; format: ADME, organism-based, Canis lupus familiaris, Plasma; set-up: dose 1 mg/kg, route intravenous; conditions: in vivo
[38] = Mean residence time in dog at 1 mg/kg, iv; format: ADME, organism-based, Canis lupus familiaris; set-up: dose 1 mg/kg, route intravenous; conditions: in vivo
[39] = Cmax in rat at 10 mg/kg, po; format: ADME, organism-based; set-up: dose 10 mg/kg, route oral; conditions: in vivo; outline: as §1
[40] = molecular target: Mitogen-activated protein kinase 8 (Homo sapiens, UniProt P45983); assay: Inhibition of hexa-His-tagged JNK1 expressed in baculoviral system using GST-tagged c-Jun as substrate preincubated for 15 mins prior ATP addition measured after 60 mins by scintillation counting
[41] = molecular target: c-Jun N-terminal kinase, JNK (Homo sapiens, UniProt P45983+P53779+P45984); assay: Inhibition of JNK-mediated GST tagged c-Jun phosphorylation in human Jurkat T cells compound treated for 30 mins prior anisomycin stimulation measured after 40 mins by fluorescence spectrophotometry; format: cell-based
[42] = molecular target: Mitogen-activated protein kinase 10 (Homo sapiens, UniProt P53779); assay: Inhibition of hexa-His-tagged JNK3 expressed in baculoviral system using GST-tagged cJun as substrate preincubated for 15 mins prior ATP addition measured after 60 mins by scintillation counting
[43] = as §6; format: ADME, organism-based, Canis lupus familiaris, Plasma; set-up: dose 10 mg/kg, route oral; conditions: plasma; outline: as §1
[44] = as §7; format: ADME, organism-based, Canis lupus familiaris; conditions: in vivo; outline: as §1
[45] = molecular target: Mitogen-activated protein kinase 9 (Homo sapiens, UniProt P45984); assay: Inhibition of hexa-His-tagged JNK2 expressed in baculoviral system using GST-tagged cJun as substrate preincubated for 15 mins prior ATP addition measured after 60 mins by scintillation counting
[46] = as §9; format: ADME, organism-based, Canis lupus familiaris, Plasma; set-up: dose 1 mg/kg, route intravenous; conditions: plasma
[47] = AUC in po dosed rat; format: ADME, organism-based; conditions: plasma

Sequence of Mitogen-activated protein kinase 8 (P45983 whole entry): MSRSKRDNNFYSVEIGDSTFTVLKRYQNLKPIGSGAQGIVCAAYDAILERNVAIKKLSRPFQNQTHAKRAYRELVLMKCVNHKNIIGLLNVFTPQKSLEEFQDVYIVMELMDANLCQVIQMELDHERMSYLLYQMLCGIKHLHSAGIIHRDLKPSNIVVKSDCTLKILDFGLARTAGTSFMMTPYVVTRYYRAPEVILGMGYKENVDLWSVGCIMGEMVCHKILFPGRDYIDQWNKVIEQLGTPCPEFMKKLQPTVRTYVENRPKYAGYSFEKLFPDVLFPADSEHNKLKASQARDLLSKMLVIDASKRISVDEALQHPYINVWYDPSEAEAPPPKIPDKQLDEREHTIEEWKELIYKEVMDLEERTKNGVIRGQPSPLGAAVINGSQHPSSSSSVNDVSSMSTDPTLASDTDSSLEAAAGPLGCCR
Sequence of Mitogen-activated protein kinase 14 (Q16539 whole entry): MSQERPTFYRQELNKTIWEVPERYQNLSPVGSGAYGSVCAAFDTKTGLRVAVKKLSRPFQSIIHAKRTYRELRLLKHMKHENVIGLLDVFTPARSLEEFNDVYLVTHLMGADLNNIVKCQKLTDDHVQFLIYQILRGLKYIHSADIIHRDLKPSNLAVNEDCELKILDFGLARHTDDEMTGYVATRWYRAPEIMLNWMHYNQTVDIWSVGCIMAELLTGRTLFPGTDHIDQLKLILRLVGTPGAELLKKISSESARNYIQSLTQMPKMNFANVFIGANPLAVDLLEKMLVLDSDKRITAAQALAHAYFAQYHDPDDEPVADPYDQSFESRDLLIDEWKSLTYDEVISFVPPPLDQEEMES
Sequence of Mitogen-activated protein kinase 9 (P45984 whole entry): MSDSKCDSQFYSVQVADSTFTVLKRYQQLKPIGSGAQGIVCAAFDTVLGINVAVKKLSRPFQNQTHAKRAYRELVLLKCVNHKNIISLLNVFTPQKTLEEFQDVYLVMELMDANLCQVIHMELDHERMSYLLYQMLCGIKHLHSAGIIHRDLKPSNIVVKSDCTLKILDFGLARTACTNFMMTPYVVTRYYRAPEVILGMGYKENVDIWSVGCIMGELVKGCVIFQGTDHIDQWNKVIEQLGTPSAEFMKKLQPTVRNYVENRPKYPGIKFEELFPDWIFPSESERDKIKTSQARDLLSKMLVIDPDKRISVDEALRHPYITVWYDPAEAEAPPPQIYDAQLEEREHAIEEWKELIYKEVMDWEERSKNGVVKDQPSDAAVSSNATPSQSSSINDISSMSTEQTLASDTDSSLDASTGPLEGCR
Sequence of Mitogen-activated protein kinase 3 (P27361 whole entry): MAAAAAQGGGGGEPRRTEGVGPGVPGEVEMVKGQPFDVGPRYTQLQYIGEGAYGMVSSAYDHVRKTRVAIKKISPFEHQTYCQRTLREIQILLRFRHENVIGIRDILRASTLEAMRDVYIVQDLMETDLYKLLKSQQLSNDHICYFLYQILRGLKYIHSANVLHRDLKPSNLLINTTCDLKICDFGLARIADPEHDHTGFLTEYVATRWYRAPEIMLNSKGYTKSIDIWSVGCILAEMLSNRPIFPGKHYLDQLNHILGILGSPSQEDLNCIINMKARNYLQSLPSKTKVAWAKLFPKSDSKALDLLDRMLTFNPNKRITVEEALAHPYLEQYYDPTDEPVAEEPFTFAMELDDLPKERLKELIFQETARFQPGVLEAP
Sequence of Cytochrome P450 2D6 (P10635 whole entry): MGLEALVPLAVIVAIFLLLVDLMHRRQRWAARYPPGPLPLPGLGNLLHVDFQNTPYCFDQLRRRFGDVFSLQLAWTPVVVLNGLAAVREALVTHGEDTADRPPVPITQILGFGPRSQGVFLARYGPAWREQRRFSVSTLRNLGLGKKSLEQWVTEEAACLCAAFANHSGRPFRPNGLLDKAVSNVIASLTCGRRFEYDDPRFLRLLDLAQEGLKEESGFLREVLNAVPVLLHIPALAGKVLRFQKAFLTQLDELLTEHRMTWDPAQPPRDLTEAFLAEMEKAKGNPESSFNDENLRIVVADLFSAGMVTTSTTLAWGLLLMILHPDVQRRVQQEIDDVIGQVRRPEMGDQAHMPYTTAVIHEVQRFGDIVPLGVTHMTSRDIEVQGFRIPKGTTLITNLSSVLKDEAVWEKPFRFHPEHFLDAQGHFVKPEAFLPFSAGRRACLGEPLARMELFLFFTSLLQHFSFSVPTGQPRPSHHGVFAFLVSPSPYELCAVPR
Sequence of Cytochrome P450 3A4 (P08684 whole entry): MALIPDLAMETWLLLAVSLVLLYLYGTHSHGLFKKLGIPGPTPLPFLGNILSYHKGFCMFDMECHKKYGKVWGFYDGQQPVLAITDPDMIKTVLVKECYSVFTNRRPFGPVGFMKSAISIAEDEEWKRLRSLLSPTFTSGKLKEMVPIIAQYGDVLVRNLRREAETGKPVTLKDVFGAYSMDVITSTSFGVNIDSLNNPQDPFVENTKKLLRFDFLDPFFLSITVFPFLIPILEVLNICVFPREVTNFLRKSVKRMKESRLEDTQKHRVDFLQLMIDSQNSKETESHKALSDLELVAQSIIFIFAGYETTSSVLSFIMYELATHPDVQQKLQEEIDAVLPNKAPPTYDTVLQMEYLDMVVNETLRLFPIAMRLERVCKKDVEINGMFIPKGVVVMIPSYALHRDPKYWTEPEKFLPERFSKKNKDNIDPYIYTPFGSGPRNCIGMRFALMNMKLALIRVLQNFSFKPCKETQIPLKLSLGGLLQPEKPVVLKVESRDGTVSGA
Sequence of Mitogen-activated protein kinase 10 (P53779 whole entry): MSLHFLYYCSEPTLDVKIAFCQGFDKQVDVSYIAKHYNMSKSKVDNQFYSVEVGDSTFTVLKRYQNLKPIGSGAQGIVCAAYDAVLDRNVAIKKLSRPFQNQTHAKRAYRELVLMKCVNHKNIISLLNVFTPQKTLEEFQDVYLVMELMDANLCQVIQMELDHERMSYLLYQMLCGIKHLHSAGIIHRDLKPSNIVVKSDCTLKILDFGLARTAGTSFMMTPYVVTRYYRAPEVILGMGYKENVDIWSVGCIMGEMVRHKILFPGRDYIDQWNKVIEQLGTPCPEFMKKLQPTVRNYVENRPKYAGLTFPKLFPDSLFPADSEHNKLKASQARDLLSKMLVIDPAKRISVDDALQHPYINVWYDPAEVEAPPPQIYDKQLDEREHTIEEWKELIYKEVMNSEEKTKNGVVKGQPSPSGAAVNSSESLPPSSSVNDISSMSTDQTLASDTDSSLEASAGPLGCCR

logD [1]: 1.93
Tmax [2]: 1.5 h
IC50 [3]: 3400 nM
MRT [4]: 0.7 h
bioavailability [7]: 77%
Vd [8]: 1.6 L/kg
Tmax [9]: 1.3 h
solubility [10]: 780 µg/mL (≈ 1740 µM)
Vd [11]: 1.7 L/kg
Cmax [12]: 7.2 µM
bioavailability [13]: 30%
AUC (Canis familiaris [14]): 86 µM·h
AUC [15]: 1.9 µM·h
pKa [16]: 5.47
F (Canis familiaris [17]): 27%
AUC [18]: 100 µM·h
clearance [19]: 3.4 mL/min/kg
AUC [21]: 13 µM·h
inhibition (INH) (Cytochrome P450 3A4): Not Active
Vd [22]: 1.5 L/kg
bioavailability [25]: 30%
IC50 [29]: 480 nM
clearance [30]: 2.9 mL/min/kg
Tmax [31]: 2.5 h
MRT [32]: 10 h
Cmax [34]: 11 µM
clearance [35]: 39 mL/min/kg
AUC [36]: 3.1 µM·h
inhibition (INH) (Cytochrome P450 2D6): Not Active
AUC (Canis familiaris [37]): 11 µM·h
MRT [38]: 7.3 h
Cmax [39]: 0.7 µM
Compound: O[C@H]1CC[C@H](Nc2ncc3nc(Nc4c(F)cc(F)cc4F)n([C@H]4CCOC4)c3n2)CC1 [TANZISERTIB]
Activity (Salmonella typhimurium): Non-toxic
Activity (Rattus norvegicus [5]): Non-toxic
inhibition in vivo at 10 mg/kg (Rattus norvegicus [6]): 23%
Activity (Mus musculus [20]): 18%
inhibition (Mus musculus [23]): Active
Activity (Rattus norvegicus [24]): Non-toxic
inhibition in vivo at 30 mg/kg (Rattus norvegicus [26]): 77%
inhibition (Mus musculus [27]): Active
inhibition (Mus musculus [28]): Active
Activity (Mus musculus [33]): Dose-dependent effect

IC50 [3]: 2700 nM
IC50 [40]: 390 nM
IC50 [41]: 860 nM
bioavailability [13]: 70%
clearance [35]: 21 mL/min/kg
AUC [36]: 12 µM·h
Compound: O[C@H]1CC[C@H](Nc2ncc3nc(Nc4ccc(F)cc4F)n(C4CCOCC4)c3n2)CC1

Tmax [2]: 0.7 h
IC50 [3]: 4200 nM
MRT [4]: 1.1 h
IC50 [40]: 51 nM
bioavailability [7]: 48%
IC50 [41]: 91 nM
IC50 [42]: 7 nM
Vd [8]: 0.8 L/kg
Tmax [9]: 0.83 h
Vd [11]: 2.5 L/kg
Cmax [12]: 0.86 µM
bioavailability [13]: 33%
AUC [43]: 3.3 µM·h
AUC [15]: 1.8 µM·h
bioavailability [44]: 24%
AUC [18]: 23 µM·h
clearance [19]: 24 mL/min/kg
AUC [21]: 4.7 µM·h
Vd [22]: 1.4 L/kg
bioavailability [25]: 33%
clearance [30]: 7.1 mL/min/kg
Tmax [31]: 0.67 h
MRT [32]: 1.8 h
Cmax [34]: 11 µM
clearance [35]: 39 mL/min/kg
IC50 [45]: 10 nM
AUC [36]: 2.9 µM·h
AUC [46]: 1.4 µM·h
MRT [38]: 1 h
Cmax [39]: 1.2 µM
Compound: CNC(=O)[C@H]1CC[C@H](Nc2ncc3nc(Nc4c(F)cc(F)cc4F)n([C@H]4CCOC4)c3n2)CC1

IC50 [3]: 160 nM
IC50 [40]: 120 nM
IC50 [41]: 200 nM
bioavailability [13]: 32%
AUC [47]: 5 µM·h
clearance [35]: 25 mL/min/kg
Compound: CC(C)Nc1ncc2nc(Nc3c(F)cc(F)cc3F)n([C@H]3CC[C@@H](C(N)=O)CC3)c2n1
inhibition in vivo at 30 mg/kg (Rattus norvegicus [26]): 96%
